Assay results published in article PMC3325328 (Journal of Medicinal Chemistry, 2012).

Assays:
human TLR2 [1] = biological target: T1, human TLR2 (Homo sapiens, UniProt O60603); test: human TLR2-specific NF-κB reporter gene assay; format: cell-based; conditions: for absolute magnitude of TLR2-induced NF-κB activation (in words): Fig. 1
In short: (§1)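 HEK-Blue reporter cells with NF-κB-driven secreted alkaline phosphatase (sAP) were plated at ~10⁵ cells/mL and grown to confluency. They were then stimulated for 12 h with serially diluted test compound. Extracellular sAP in the supernatant was read spectrophotometrically at 620 nm using an alkaline phosphatase-specific chromogen in the detection medium. Samples were run in quadruplicate, with means and standard deviations shown.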

human TLR2 [2] = biological target: T1, human TLR2; conditions: cited from earlier work
murine TLR2 = murine TLR2 (Mus musculus, UniProt Q9QUN7); test: murine TLR2-specific NF-κB reporter gene assay; format: cell-based; conditions: for mTLR2-agonistic activity (in words): murine TLR2 reporter gene assay
In short: as §1

Chain of murine TLR2 (Q9QUN7 25-784): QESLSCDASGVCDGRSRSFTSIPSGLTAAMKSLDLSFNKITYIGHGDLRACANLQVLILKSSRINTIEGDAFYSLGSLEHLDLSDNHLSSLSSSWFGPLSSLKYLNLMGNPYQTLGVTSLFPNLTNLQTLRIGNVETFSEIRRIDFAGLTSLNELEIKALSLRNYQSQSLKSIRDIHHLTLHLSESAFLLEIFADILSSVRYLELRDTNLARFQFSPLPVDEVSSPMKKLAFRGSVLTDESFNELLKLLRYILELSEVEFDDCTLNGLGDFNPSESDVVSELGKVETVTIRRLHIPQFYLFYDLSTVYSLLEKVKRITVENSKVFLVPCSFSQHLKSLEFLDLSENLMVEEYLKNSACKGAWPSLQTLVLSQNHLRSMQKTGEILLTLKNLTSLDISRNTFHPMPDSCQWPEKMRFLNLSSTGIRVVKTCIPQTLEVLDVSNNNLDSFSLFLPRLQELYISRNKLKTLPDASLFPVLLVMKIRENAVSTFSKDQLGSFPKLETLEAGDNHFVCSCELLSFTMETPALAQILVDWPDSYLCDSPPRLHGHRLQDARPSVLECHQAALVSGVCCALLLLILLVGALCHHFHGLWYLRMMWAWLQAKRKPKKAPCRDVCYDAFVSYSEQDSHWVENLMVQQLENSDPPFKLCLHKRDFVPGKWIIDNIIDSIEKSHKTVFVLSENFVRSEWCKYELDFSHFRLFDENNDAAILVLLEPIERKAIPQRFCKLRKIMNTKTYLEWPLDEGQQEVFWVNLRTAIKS
T1 sequence (O60603 21-784): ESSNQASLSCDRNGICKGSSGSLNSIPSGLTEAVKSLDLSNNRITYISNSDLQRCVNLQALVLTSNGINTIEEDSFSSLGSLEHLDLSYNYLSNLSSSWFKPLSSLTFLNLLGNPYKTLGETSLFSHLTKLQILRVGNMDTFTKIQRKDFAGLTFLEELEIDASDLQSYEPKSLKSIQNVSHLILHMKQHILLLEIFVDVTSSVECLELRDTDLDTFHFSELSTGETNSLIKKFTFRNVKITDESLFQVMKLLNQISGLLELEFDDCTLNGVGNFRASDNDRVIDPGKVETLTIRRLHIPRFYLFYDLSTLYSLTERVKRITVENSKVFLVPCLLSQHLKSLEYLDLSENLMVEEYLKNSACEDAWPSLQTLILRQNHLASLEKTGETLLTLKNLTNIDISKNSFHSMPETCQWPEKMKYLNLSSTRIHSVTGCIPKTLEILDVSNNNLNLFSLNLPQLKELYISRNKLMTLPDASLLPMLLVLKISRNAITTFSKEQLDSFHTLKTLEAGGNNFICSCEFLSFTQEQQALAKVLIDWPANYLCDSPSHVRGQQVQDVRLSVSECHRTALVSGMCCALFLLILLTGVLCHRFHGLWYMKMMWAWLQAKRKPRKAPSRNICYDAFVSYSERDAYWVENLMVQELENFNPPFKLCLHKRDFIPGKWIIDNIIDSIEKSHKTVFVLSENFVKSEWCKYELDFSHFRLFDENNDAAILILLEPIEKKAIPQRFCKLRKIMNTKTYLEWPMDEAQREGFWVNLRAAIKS

CCCCCCCCCCCCCCNCC(=O)OCCSC[C@H](N)C(=O)N[C@@H](CO)C(=O)OC [Compound 10b, (S)-methyl 2-((R)-2-amino-3-((2-(2-(tetradecylamino)acetoxy)ethyl)thio)propanamido)-3-hydroxypropanoate]
hTLR2-agonistic activity (in words) (human TLR2 [1]): completely inactive

COC(=O)[C@H](CO)NC(=O)[C@@H](N)CSCCOC(=O)c1cccc(-c2ccccc2)c1 [Compound 6g, 2-(((R)-2-amino-3-(((S)-3-hydroxy-1-methoxy-1-oxopropan-2-yl)amino)-3-oxopropyl)thio)ethyl [1,1'-biphenyl]-3-carboxylate]
hTLR2-agonistic activity (in words) (human TLR2 [1]): complete absence of activity

CCCCCCCCCCCCCCCC(=O)OCCCSC[C@H](N)C(=O)N[C@@H](CO)C(=O)OC [Compound 15, 3-((R)-2-amino-3-((S)-3-hydroxy-1-methoxy-1-oxopropan-2-ylamino)-3-oxopropylthio)propyl palmitate]
TLR2-agonistic activity (in words), previously identified (human TLR2 [2]): inactive

CCCCCCCCCCCCCCCC(=O)OCCSC[C@H](NC(=O)C(F)(F)F)C(=O)N[C@@H](CO)C(=O)OC [Compound 11h, 2-(((R)-3-(((S)-3-hydroxy-1-methoxy-1-oxopropan-2-yl)amino)-3-oxo-2-(2,2,2-trifluoroacetamido)propyl)thio)ethyl palmitate]
absolute magnitude of TLR2-induced NF-κB activation (in words) (human TLR2 [1]): low magnitude of NF-κB activation

CCCCCCCCCCCCCCCCCC(=O)OCCSC[C@H](N)C(=O)N[C@@H](CO)C(=O)OC [Compound 6e, 2-(((R)-2-amino-3-(((S)-3-hydroxy-1-methoxy-1-oxopropan-2-yl)amino)-3-oxopropyl)thio)ethyl stearate]
mTLR2-agonistic activity (in words) (murine TLR2): entirely inactive

CCCCCCCCCCCCCCCC(=O)OCCSC[C@H](N)C(=O)N[C@@H](COC(C)=O)C(=O)OC [Compound 14a, 2-(((R)-3-(((S)-3-acetoxy-1-methoxy-1-oxopropan-2-yl)amino)-2-amino-3-oxopropyl)thio)ethyl palmitate]
hTLR2-agonistic activity (in words) (human TLR2 [1]): virtually indistinguishable from that of 6d

CCCCCCCCCCCCCCCC(=O)OCCSC[C@H](NC(C)=O)C(=O)N[C@@H](CO)C(=O)OC [Compound 11d, 2-(((R)-2-acetamido-3-(((S)-3-hydroxy-1-methoxy-1-oxopropan-2-yl)amino)-3-oxopropyl)thio)ethyl palmitate]
absolute magnitude of TLR2-induced NF-κB activation (in words) (human TLR2 [1]): far greater

COC(=O)[C@H](CO)NC(=O)[C@@H](N)CSCCOC(=O)c1ccc(-c2ccccc2)cc1 [Compound 6f, 2-(((R)-2-amino-3-(((S)-3-hydroxy-1-methoxy-1-oxopropan-2-yl)amino)-3-oxopropyl)thio)ethyl [1,1'-biphenyl]-4-carboxylate]
hTLR2-agonistic activity (in words) (human TLR2 [1]): complete absence of activity

CCCCCCCCCCCCCCN(CCCCCCCCCCCCCC)CC(=O)OCCSC[C@H](N)C(=O)N[C@@H](CO)C(=O)OC [Compound 10a, (S)-methyl 2-((R)-2-amino-3-((2-(2-(ditetradecylamino)acetoxy)ethyl)thio)propanamido)-3-hydroxypropanoate]
hTLR2-agonistic activity (in words) (human TLR2 [1]): completely inactive

CCCCCCCCCCCCCCCC(=O)OCCSC[C@H](N)C(=O)N[C@@H](CO)C(=O)OC [Compound 6d]
specificity for human versus murine TLR2 (in words) (murine TLR2; human and murine TLR2 reporter gene assays): exquisite specificity in activating human TLR2 (hTLR2), but not murine TLR2 (mTLR2) | mTLR2-agonistic activity (in words) (murine TLR2): entirely inactive

CCCCCCCCCCCCCCCC(=O)OCCCSC[C@H](NC(C)=O)C(=O)N[C@@H](CO)C(=O)OC [Compound 16, 3-(((R)-2-acetamido-3-(((S)-3-hydroxy-1-methoxy-1-oxopropan-2-yl)amino)-3-oxopropyl)thio)propyl palmitate]
hTLR2-agonistic activity (in words) (human TLR2 [1]): active, albeit much weaker in potency than 11d

CCCCCCCCCCCCCCCC(=O)N[C@@H](CSCCOC(=O)CCCCCCCCCCCCCCC)C(=O)N[C@@H](CO)C(=O)OC [Compound 11g, 2-(((R)-3-(((S)-3-hydroxy-1-methoxy-1-oxopropan-2-yl)amino)-3-oxo-2-palmitamidopropyl)thio)ethyl palmitate]
hTLR2-agonistic activity (in words) (human TLR2 [1]): complete loss of activity
